{"source": "ChEMBL document CHEMBL4043073", "about": "“Boronic Acid Modifications Enhance the Anti-Influenza A Virus Activities of Novel Quindoline Derivatives” (J Med Chem, 2017)", "assay_type_in_all_cases": "functional, cell-based", "key": {"[1]": {"tested_on": "Influenza A virus", "assay": "Antiviral activity against Influenza A virus (A/Puerto Rico/8/34(H1N1)) infected in MDCK cells assessed as reduction in virus-induced cytopathic effect after 48 hrs by crystal violet staining based assay", "conditions": "A/Puerto Rico/8/1934(H1N1)", "summary_of_the_method": "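MDCK cells infected with PR8 at MOI 0.1; compounds added in triplicate after inoculum removal. After 48 h cells were fixed with 4% formaldehyde and stained with 0.1% crystal violet. Dye was methanol-solubilised and read at 570 nm; IC50 was the concentration halving CPE.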"}, "[2]": {"assay": "(§1) Antiviral activity against Influenza A virus (A/California/04/2009(H1N1)) infected in MDCK cells assessed as reduction in viral HA titer by measuring reduction in chicken RBC […] after 24 hrs by hemagglutination test", "summary_of_the_method": "(§2)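 MDCK cells infected at MOI 3.0 (single-cycle) with PR8, Cal09 or swine H3N2 Minnesota, then treated with compound for 24 h. Supernatant HA titers were read by 2-fold serial dilution with an equal volume of 1% chicken RBCs, 60 min at 4 °C. Expressed as percent of untreated-cell HA titer; IC50 derived; n = 4.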"}, "[3]": {"tested_on": "Influenza A virus (A/California/04/2009(H1N1))", "assay": "as §1", "summary_of_the_method": "as §2"}, "[4]": {"tested_on": "Influenza A virus", "assay": "Antiviral activity against Influenza A virus (A/Puerto Rico/8/34(H1N1)) infected in MDCK cells assessed as reduction in viral HA titer by measuring reduction in chicken RBC […] after 24 hrs by hemagglutination test", "conditions": "A/Puerto Rico/8/1934(H1N1)", "summary_of_the_method": "as §2"}}, "data": [{"smiles": "O=C(Nc1ccccc1Nc1c2ccccc2nc2c1[nH]c1ccccc12)c1cccc(B(O)O)c1", "values": [{"measurement": "IC50", "setting": "[1]", "result": 5.1, "unit": "µM"}, {"measurement": "IC50", "setting": "[2]", "result": 4.3, "unit": "µM"}, {"measurement": "Activity", "setting": "[3]", "result": "Dose-dependent effect"}, {"measurement": "Activity", "setting": "[4]", "result": "Dose-dependent effect"}, {"measurement": "IC50", "setting": "[4]", "result": 2.5, "unit": "µM"}]}]}
